Measurements published in ChEMBL document CHEMBL2163238, “Design, synthesis, and biological evaluation of N-alkylated deoxynojirimycin (DNJ) derivatives for the treatment of dengue virus infection” (J Med Chem, 2012).

Assays:
[1] = Cytotoxicity against MDBK cells assessed as cell viability by MTT assay; format: cell-based, Bos taurus; conditions: cattle
[2] = Selectivity index, ratio of CC50 for MDBK cells to EC50 for BVDV NADL infected in MDBK cells
Summary of the method: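 MDBK cells infected with BVDV NADL at MOI 1, 1 h at 37 °C, washed, then compounds at 0.1–100 μM. Media harvested at 22 h, plaque-titrated on MDBK under 1% methylcellulose for 3 days, neutral red or direct count. EC50 from yield curves; MTT CC50 in uninfected MDBK; SI = CC50/EC50.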

[3] = Antiviral activity against 1 MOI BVDV NADL infected in MDBK cells assessed as reduction in viral titer after 22 hrs; format: functional, cell-based, Bovine viral diarrhea virus 1-NADL
Summary of the method: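 MDBK cells (2×10^5) infected 24 h after seeding with BVDV NADL at MOI 1, with 1 h adsorption at 37 °C. Washed, then compounds at 0.1–100 μM. Media harvested 22 h post-infection and plaque-titrated on MDBK under 1% methylcellulose for 3 days. Plaques counted directly or after neutral red staining. EC50 from dose–response curves, mean of 3 independent experiments.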

[4] = Selectivity index, ratio of CC50 for BHK cells to EC50 for DENV-2 NGC infected in BHK cells
Summary of the method: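 BHK cells infected with DENV-2 New Guinea C at MOI 0.01 for 1 h, then compounds at 0.1–100 μM for 48 h at 37 °C. Supernatant titrated on Vero cells under 0.5% methylcellulose, 3–5 days; foci by 4G2 immunostaining or crystal violet plaques. EC50 from yield curves; MTT CC50 in uninfected BHK; SI = CC50/EC50.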

dengue virus type 2 = assay: Antiviral activity against 0.01 MOI DENV-2 NGC infected in BHK cells assessed as reduction in viral titer after 48 hrs; format: functional, organism-based
Summary of the method: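 BHK cells infected with DENV-2 New Guinea C at MOI 0.01 for 1 h. Inoculum removed, then compounds at 0.1–100 μM for 48 h at 37 °C. Supernatants titrated on Vero monolayers as 10-fold dilutions under 0.5% methylcellulose for 3–5 days. Foci detected by 4G2 immunostaining or crystal violet plaques. EC50 from dose–response curves, mean of 3 independent experiments.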

[5] = Cytotoxicity against BHK cells assessed as cell viability by MTT assay; format: cell-based, Mesocricetus auratus; conditions: hamster
[6] = Bovine viral diarrhea virus isolates and strains, MDBK, 22 h

SMILES | CC50 [1] [µM] | Ratio CC50/EC50 [2] | EC50 [3, 6] [µM] | Ratio CC50/EC50 [4] | EC50 (dengue virus type 2) [µM] | CC50 [5] [µM] | EC50 ([3]; mdbk) [µM]
OC[C@@H]1[C@@H](O)[C@H](O)[C@@H](O)CN1CCCCCCOc1c(F)cc(F)cc1F | > 500 | >100 | 5 | – | – | – | –
OC[C@@H]1[C@@H](O)[C@H](O)[C@@H](O)CN1CCCCCCOc1ccc(C(F)(F)F)cc1 | > 500 | >455 | 1.1 | 362 | 1.3 | 470 | –
Cc1ccccc1OCCCCCCN1C[C@H](O)[C@@H](O)[C@H](O)[C@H]1CO | > 500 | >1250 | 0.4 | 900 | 0.5 | 450 | –
CC1CC(OCCCCCCN2C[C@H](O)[C@@H](O)[C@H](O)[C@H]2CO)CC(C)(C)C1 (stereo partly drawn) | 250 | 312 | 0.8 | – | – | – | –
OC[C@@H]1[C@@H](O)[C@H](O)[C@@H](O)CN1CCCCCCOc1ccccc1F | > 500 | >179 | 2.8 | – | – | – | –
OC[C@@H]1[C@@H](O)[C@H](O)[C@@H](O)CN1CCCCCCOc1ccccc1 | > 500 | >556 | 0.9 | >294 | 1.7 | > 500 | –
OC[C@@H]1[C@@H](O)[C@H](O)[C@@H](O)CN1CCCc1ccc(OC2CCCCC2)cc1 | 295 | 54 | 5.5 | – | – | – | –
Cc1ccc(C(C)C)c(OCCCCCCN2C[C@H](O)[C@@H](O)[C@H](O)[C@H]2CO)c1 | 62 | 103 | 0.6 | – | – | – | –
CCCCC1CCC(OCCCCCCN2C[C@H](O)[C@@H](O)[C@H](O)[C@H]2CO)CC1 (stereo partly drawn) | 190 | 106 | 1.8 | – | – | – | –
OC[C@@H]1[C@@H](O)[C@H](O)[C@@H](O)CN1CCCCCCOc1cccnc1 | > 500 | >200 | 2.5 | – | – | – | –
OC[C@@H]1[C@@H](O)[C@H](O)[C@@H](O)CN1CC/C=C/CCOc1cc(F)ccc1F | – | >556 | 0.9 | >227 | 2.2 | > 500 | –
CCCCCC#CCCN1C[C@H](O)[C@@H](O)[C@H](O)[C@H]1CO | > 500 | – | > 100 | – | – | – | –
OC[C@@H]1[C@@H](O)[C@H](O)[C@@H](O)CN1CCCCCCOc1cc(Cl)ccc1Cl | 320 | 213 | 1.5 | – | – | – | –
CC(C)C(OCCCCCCN1C[C@H](O)[C@@H](O)[C@H](O)[C@H]1CO)C(C)C | > 500 | >67 | 7.5 | – | – | – | –
CC1CCC(OCCCCCCN2C[C@H](O)[C@@H](O)[C@H](O)[C@H]2CO)CC1C (stereo partly drawn) | > 500 | >143 | 3.5 | > 1250 | 0.4 | > 500 | –
OC[C@@H]1[C@@H](O)[C@H](O)[C@@H](O)CN1CCC#CCCOc1cc(F)ccc1F | > 500 | >11 | 47 | >25 | 20 | > 500 | –
CCC(CC)OCCCCCCN1C[C@H](O)[C@@H](O)[C@H](O)[C@H]1CO | 450 | 150 | 3 | – | – | – | –
OC[C@@H]1[C@@H](O)[C@H](O)[C@@H](O)CN1CCCCCCOc1ccccc1C(F)(F)F | > 500 | >500 | 1 | – | – | – | –
COc1ccc(OCCCCCCN2C[C@H](O)[C@@H](O)[C@H](O)[C@H]2CO)cc1 | > 500 | >500 | 1 | >125 | 4 | > 500 | –
CCCC1CCCCC1OCCCCCCN1C[C@H](O)[C@@H](O)[C@H](O)[C@H]1CO (stereo partly drawn) | 150 | 300 | 0.5 | – | – | – | –

SMILES | CC50 [1] [µM] | Ratio CC50/EC50 [2] | EC50 [3, 6] [µM] | Ratio CC50/EC50 [4] | EC50 (dengue virus type 2) [µM] | CC50 [5] [µM] | EC50 ([3]; mdbk) [µM]
CC/C=C\CCCCCN1C[C@H](O)[C@@H](O)[C@H](O)[C@H]1CO | > 500 | >45 | 11 | – | – | – | –
OC[C@@H]1[C@@H](O)[C@H](O)[C@@H](O)CN1CCCCCCOc1ccc(F)cc1 | > 500 | >1667 | 0.3 | >455 | 1.1 | > 500 | –
CCC1CCCCC1OCCCCCCN1C[C@H](O)[C@@H](O)[C@H](O)[C@H]1CO (stereo partly drawn) | 450 | 300 | 1.5 | – | – | – | –
OC[C@@H]1[C@@H](O)[C@H](O)[C@@H](O)CN1CCCCCCOc1ccc(OC(F)(F)F)cc1 | > 500 | >385 | 1.3 | >833 | 0.6 | > 500 | –
CCC1CCC(OCCCCCCN2C[C@H](O)[C@@H](O)[C@H](O)[C@H]2CO)CC1 (stereo partly drawn) | > 500 | >1250 | 0.4 | 1583 | 0.3 | 475 | –
OC[C@@H]1[C@@H](O)[C@H](O)[C@@H](O)CN1CCCc1ccccc1OC1CCCCC1 | 420 | >175 | 24 | – | – | – | –
CC1CCCC(OCCCCCCN2C[C@H](O)[C@@H](O)[C@H](O)[C@H]2CO)C1 (stereo partly drawn) | > 500 | >1667 | 0.3 | – | – | – | –
OC[C@@H]1[C@@H](O)[C@H](O)[C@@H](O)CN1CCCc1cccc(OC2CCCCC2)c1 | 390 | 111 | 3.5 | – | – | – | –
CC1CCCC(OCCCCCCN2C[C@H](O)[C@@H](O)[C@H](O)[C@H]2CO)C1C (stereo partly drawn) | > 500 | >417 | 1.2 | – | – | – | –
CCCOc1ccccc1CCCN1C[C@H](O)[C@@H](O)[C@H](O)[C@H]1CO | > 500 | >625 | 0.8 | >156 | 3.2 | > 500 | –
Cc1ccc(C(C)C)cc1OCCCCCCN1C[C@H](O)[C@@H](O)[C@H](O)[C@H]1CO | 90 | 129 | 0.7 | – | – | – | –
CCCCCCCCCN1C[C@H](O)[C@@H](O)[C@H](O)[C@H]1CO | 350 | 318 | 1.1 | – | – | – | –
OC[C@@H]1[C@@H](O)[C@H](O)[C@@H](O)CN1CCCCCCOC1CCCCC1C1CCCCC1 (stereo partly drawn) | 200 | 400 | 0.5 | – | – | – | –
OC[C@@H]1[C@@H](O)[C@H](O)[C@@H](O)CN1CC/C=C\CCOc1cc(F)ccc1F | > 500 | >250 | 2 | >59 | 8.5 | – | –
OC[C@@H]1[C@@H](O)[C@H](O)[C@@H](O)CN1CCCCCCOc1c(F)c(F)c(F)c(F)c1F | > 500 | >500 | 1 | >294 | 1.7 | > 500 | –
Cc1ccc(C(C)(C)C)c(OCCCCCCN2C[C@H](O)[C@@H](O)[C@H](O)[C@H]2CO)c1 | 85 | 142 | 0.6 | – | – | – | –
CCCOc1ccc(CCCN2C[C@H](O)[C@@H](O)[C@H](O)[C@H]2CO)cc1 | > 500 | >2500 | 0.2 | >1000 | 0.5 | > 500 | –
Cc1cccc(OCCCCCCN2C[C@H](O)[C@@H](O)[C@H](O)[C@H]2CO)c1.Cl | – | >1250 | – | – | – | – | 0.4
OC[C@@H]1[C@@H](O)[C@H](O)[C@@H](O)CN1CCCCCCOC1CCCC1 | > 500 | >1667 | 0.3 | >357 | 1.4 | > 500 | –
